Experiment [1] deals with MDA-MB-231. Kind of experiment: Inhibition of cell migration in human MDA-MB-231 cells assessed as reduction of cell mobility at 5 nM measured at 24 hrs by well scratch method. The class given is functional, cell-based. Put shortly: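 MDA-MB-231 cells (3 × 10^4/well) attached overnight, then exposed to 5 nM in serum-free DMEM for 48 h. Monolayer scratched, debris washed off, complete medium added without drug. Images taken at 10× at 0 h and after 24 h; percentage wound coverage quantified. Two-tailed unpaired t test.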

Experiment [2] relates to MDA-MB-231. Kind of experiment: Cell cycle arrest in human MDA-MB-231 cells assessed as accumulation at G1 phase at 125 nM after 24 hrs by RNaseA/propidium iodide staining based FACSCalibur flow cytometry (reference value: 37.64 %). The class given is functional.
Experiment [3] has as its system MDA-MB-231. Kind of experiment: Cell cycle arrest in human MDA-MB-231 cells assessed as accumulation at sub G1 phase at 125 nM after 24 hrs by RNaseA/propidium iodide staining based FACSCalibur flow cytometry (reference value: 3.27 %). The experiment is classed as functional. In general terms: A flow cytometer gives signals particle by particle.
For another experiment, the system named is SK-BR-3. In words: Cytotoxicity against human SKBR3 cells assessed as reduction in cell viability incubated for 96 hrs by XTT assay. The class given is functional, cell-based. The settings on record: SK-BR-3, 96 h. In outline: (§1)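 XTT viability assay on human breast cancer cells. Cells were seeded at 5000 cells/well, left to adhere overnight, then exposed to increasing compound concentrations for 96 h in complete medium with DMSO below 0.05% final. Wells were washed and refed, then given XTT reagent for 3 h, with absorbance read at 450 nm. Response was normalized to DMSO controls. Tetraplicates, three independent experiments. IC50 from a four-parameter variable-slope fit.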
In general terms: Tetrazolium assays rely on reduction of a dye to a coloured formazan, in cell work by metabolically active cells.

For experiment [4], the system named is MDA-MB-231. Kind of experiment: Cytotoxicity against human MDA-MB-231 cells assessed as reduction in cell viability incubated for 96 hrs by XTT assay. The experiment is classed as functional, cell-based. In outline:
as §1

For a further experiment, the target named is Tubulin (Homo sapiens) (UniProt P68371+Q9H4B7+P0DPH7+P68366+Q13509+Q71U36+P04350+Q3ZCM7+P07437+P68363+Q9BQE3+Q6PEY2+Q13885+Q9BVA1+Q9BUF5). In words: Inhibition of microtubule in human MDA-MB-231 cells assessed as reduction in microtubule network in interphase cells measured after 24 hrs by DAPI staining based immunofluorescence microscopic analysis. The settings on record: dose 5-625 nM. The class given is cell-based. Put shortly:
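MDA-MB-231 cells (10 000/well, 70–80% confluent) treated 24 h at 5, 25, 125 and 625 nM in DMEM. Fixed in 4% paraformaldehyde, permeabilized with 0.2% Triton X-100, blocked in 5% BSA, stained with anti-α-tubulin (DM1A, 1:800, 16 h) and Alexa Fluor 488 secondary, nuclei with DAPI. Imaged at 40×; interphase microtubule network quantified, unpaired two-tailed t test.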

The subject of the next experiment is BT-474. In words: Cytotoxicity against human BT-474 cells assessed as reduction in cell viability incubated for 96 hrs by XTT assay. The class given is functional, cell-based. The settings on record: BT-474, 96 h. In outline: as §1
The subject of experiment [5] is MDA-MB-231. Kind of experiment: Induction of mitochondrial disintegration in human MDA-MB-231 cells at 625 nM measured after 24 hrs by Mitotracker green dye based fluorescence microscopy. The class given is functional, cell-based. Put shortly: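 MDA-MB-231 cells (7000/well) grown overnight in DMEM with 10% FBS, then given 5, 25, 125 or 625 nM for 24 h. Live cells labelled 30 min with 75 nM MitoTracker Green FM in serum- and phenol red-free DMEM, counterstained with DAPI for 15 min, and imaged by fluorescence microscopy at 40× to view mitochondrial fission.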

Experiment [6] concerns MDA-MB-231. In words: Cell cycle arrest in human MDA-MB-231 cells assessed as accumulation at S phase at 125 nM after 24 hrs by RNaseA/propidium iodide staining based FACSCalibur flow cytometry (reference value: 19.96 %). The class given is functional.
Experiment [7] deals with MDA-MB-231. Kind of experiment: Cell cycle arrest in human MDA-MB-231 cells assessed as accumulation at G2/M phase at 125 nM after 24 hrs by RNaseA/propidium iodide staining based FACSCalibur flow cytometry (reference value: 26.37 %). The class given is functional.

Calls of active or inactive are those of the source. The calls are words filed in the database; no cut-off is given here. Square brackets hold non-standard residues; d marks the D form. Peptide text beside a SMILES is read from it. Dolaproine = CO[C@@H]([C@@H]1CCCN1)[C@@H](C)C(=O)O; Dil = CC[C@H](C)[C@H](NC)[C@@H](CC(=O)O)OC; NMeV = CN[C@H](C(=O)O)C(C)C

In ChEMBL document CHEMBL4842389, “Discovery of Dolastatinol: A Synthetic Analog of Dolastatin 10 and Low Nanomolar Inhibitor of Tubulin Polymerization” (ACS Med Chem Lett, 2021) one finds inhibition, Activity and IC50 data, which are given here for 1 compound.

As usually defined, the IC50 is the midpoint of a concentration-inhibition curve. Turning to `CC[C@H](C)[C@@H]([C@@H](CC(=O)N1CCC[C@H]1[C@H](OC)[C@@H](C)C(=O)N[C@@H](Cc1ccccc1)C(=O)O)OC)N(C)C(=O)[C@@H](NC(=O)[C@@H](NC)C(C)C)C(C)C` (H-[NMeV]V[Dil][Dolaproine]F-OH), in the experiment on MDA-MB-231 [1], the inhibition entry is “Active”. The Activity amounted to 30.88% in the experiment on MDA-MB-231 [2], 9.66% in the experiment with MDA-MB-231 [3], 16.11% with MDA-MB-231 [6] and 32.79% with MDA-MB-231 [7]. The IC50 with SK-BR-3 is 5.3 nM; with MDA-MB-231 [4], “Not Active”; in the experiment with BT-474, 8.8 nM. Further, the inhibition result at Tubulin (Homo sapiens) is “Dose-Dependent Effect”. In addition, in the experiment on MDA-MB-231 [5], the result was inactive.
